Laboratory results: ChEMBL document CHEMBL1932938, “From COX-2 inhibitor nimesulide to potent anti-cancer agent: synthesis, in vitro, in vivo and pharmacokinetic evaluation” (Eur J Med Chem, 2012)
Active and inactive are the calls of the source. The rule behind the calls is not given here.

Key:
SK-BR-3 [1] = experiment: Cell cycle arrest in human SK-BR-3 cells assessed as accumulation at G2/M phase at 0.25 uM after 12 hrs using propidium iodide staining by FACS analysis; type: functional
Summary of the method: (§1)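 SKBR-3 cells in RPMI1640 with 10% heat-inactivated FBS at 37 °C and 5% CO₂ were treated for the stated times. Cells were fixed overnight in 70% EtOH at −20 °C, then stained with propidium iodide buffer (38 mM sodium citrate pH 7.5, 69 µM PI, 120 µg/mL RNase A) for 15 min at room temperature in the dark. Up to 1×10⁴ gated cells were analyzed by flow cytometry, giving percent distribution per phase.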

SK-BR-3 [2] = experiment: Cell cycle arrest in human SK-BR-3 cells assessed as accumulation at G2/M phase at 0.25 uM after 6 hrs using propidium iodide staining by FACS analysis; type: functional; summary of the method: as §1
LOX IMVI = experiment: Growth inhibition of human LOXIMVI cells after 48 hrs by SRB assay; type: functional
SF-539 = experiment: Growth inhibition of human SF539 cells after 48 hrs by SRB assay; type: functional
RPMI-8226 = experiment: Growth inhibition of human RPMI8226 cells after 48 hrs by SRB assay; type: functional
SNB-75 = experiment: Growth inhibition of human SNB75 cells after 48 hrs by SRB assay; type: functional
MDA-MB-435 = experiment: Growth inhibition of human MDA-MB-435 cells after 48 hrs by SRB assay; type: functional
SK-BR-3 [3] = experiment: Cell cycle arrest in human SK-BR-3 cells assessed as accumulation at G2/M phase at 0.10 uM after 12 hrs using propidium iodide staining by FACS analysis; type: functional; summary of the method: as §1
SNB-19 = experiment: Growth inhibition of human SNB19 cells after 48 hrs by SRB assay; type: functional
EKVX = experiment: Growth inhibition of human EKVX cells after 48 hrs by SRB assay; type: functional
SK-BR-3 [4] = experiment: Cell cycle arrest in human SK-BR-3 cells assessed as accumulation at G2/M phase at 0.50 uM after 18 hrs using propidium iodide staining by FACS analysis; type: functional; summary of the method: as §1
M14 = experiment: Growth inhibition of human M14 cells after 48 hrs by SRB assay; type: functional
IGROV-1 = experiment: Growth inhibition of human IGROV1 cells after 48 hrs by SRB assay; type: functional
SK-BR-3 [5] = experiment: Cell cycle arrest in human SK-BR-3 cells assessed as accumulation at G2/M phase at 0.50 uM after 12 hrs using propidium iodide staining by FACS analysis; type: functional; summary of the method: as §1
NCI/ADR-RES = experiment: Growth inhibition of human NCI/ADR-RES cells after 48 hrs by SRB assay; type: functional
HT-29 [6] = experiment: Antitumor activity against human HT-29 cells xenografted in BALB/c athymic nu/nu mouse assessed as decrease in tumor size at 5 mg/kg/day, ip administered 5 times per week for 3 weeks; type: functional, organism-based
Summary of the method: (§2)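 Athymic BALB/c nu/nu mice received s.c. HT29 cells in Matrigel, 200 µL per site at two flank sites. Treatment started at ~200 mm³: 5 mg/kg/d i.p., five times weekly for three weeks, in 1% DMSO/sesame oil; controls got vehicle. Three mice per group. Tumors were measured twice weekly by caliper, volume = width²×length/2. Tumors were excised and weighed at the end.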

SK-BR-3 [7] = experiment: Cell cycle arrest in human SK-BR-3 cells assessed as accumulation at G2/M phase at 0.10 uM after 6 hrs using propidium iodide staining by FACS analysis; type: functional; summary of the method: as §1
SK-BR-3 [8] = experiment: Cell cycle arrest in human SK-BR-3 cells assessed as accumulation at S phase at 5 uM after 3 hrs using propidium iodide staining by FACS analysis; type: functional
SK-BR-3 [9] = experiment: Cell cycle arrest in human SK-BR-3 cells assessed as accumulation at Sub-G1 phase at 5 uM after 12 hrs using propidium iodide staining by FACS analysis; type: functional
[10] = Apparent oral clearance in Sprague-Dawley rat at 20 mg/kg, ip; type: ADME, organism-based; parameters: dose 20 mg/kg; settings: in vivo
Summary of the method: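 Male Sprague–Dawley rats (300–350 g), n=3, fasted overnight with water available, given a single 20 mg/kg i.p. dose in PBS with 0.1% Tween80 and 20% DMSO. Blood drawn into heparinized tubes at 0, 0.25, 0.5, 1, 2, 4, 8 and 24 h. Plasma measured by LC-MS/MS against an internal standard. Parameters from non-compartmental analysis.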

SK-BR-3 [11] = experiment: Cell cycle arrest in human SK-BR-3 cells assessed as accumulation at G1 phase at 5 uM after 12 hrs using propidium iodide staining by FACS analysis; type: functional; summary of the method: as §1
SK-BR-3 [12] = experiment: Cell cycle arrest in human SK-BR-3 cells assessed as accumulation at S phase at 0.50 uM after 6 hrs using propidium iodide staining by FACS analysis; type: functional
HT-29 [13] = experiment: Antitumor activity against human HT-29 cells xenografted in BALB/c athymic nu/nu mouse assessed as decrease in tumor weight at 5 mg/kg/day, ip administered 5 times per week for 3 weeks; type: functional, organism-based; summary of the method: as §2
SK-BR-3 [14] = experiment: Cell cycle arrest in human SK-BR-3 cells assessed as accumulation at G2/M phase at 5 uM after 6 hrs using propidium iodide staining by FACS analysis; type: functional; summary of the method: as §1
MOLT-4 = experiment: Growth inhibition of human MOLT4 cells after 48 hrs by SRB assay; type: functional
[15] = read-out: LC50 (the source's name)

SMILES: Cc1ccc(C)c(COc2cc(NC(=O)c3ccc4c(c3)OCO4)ccc2N(C)S(C)(=O)=O)c1
- Activity (SK-BR-3 [1]): 13.35%
- Activity (SK-BR-3 [2]): 9.32%
- GI50 (LOX IMVI): 66.6 nM
- TGI (LOX IMVI): > 100000 nM
- growth inhibition (GI) (LOX IMVI): Dose-dependent effect
- CC50 (LOX IMVI; [15]): > 100000 nM
- growth inhibition (GI) (SF-539): Dose-dependent effect
- GI50 (SF-539; SF-539, 48 h): 125 nM
- CC50 (SF-539; SF-539, 48 h, read-out: LC50 (the source's name)): > 100000 nM
- growth inhibition (GI) (RPMI-8226): Dose-dependent effect
- GI50 (RPMI-8226; RPMI-8226, 48 h): 290 nM
- CC50 (RPMI-8226; RPMI-8226, 48 h, read-out: LC50 (the source's name)): > 100000 nM
- growth inhibition (GI) (SNB-75): Dose-dependent effect
- GI50 (SNB-75; SNB-75, 48 h): 266 nM
- CC50 (SNB-75; SNB-75, 48 h, read-out: LC50 (the source's name)): > 100000 nM
- growth inhibition (GI) (MDA-MB-435): Dose-dependent effect
- GI50 (MDA-MB-435; MDA-MB-435, 48 h): 28.5 nM
- TGI (MDA-MB-435; MDA-MB-435, 48 h): 91.4 nM
- CC50 (MDA-MB-435; MDA-MB-435, 48 h, read-out: LC50 (the source's name)): > 100000 nM
- Activity (SK-BR-3 [3]): 12.05%
- growth inhibition (GI) (SNB-19): Dose-dependent effect
- GI50 (SNB-19; SNB-19, 48 h): 537 nM
- TGI (SNB-19; SNB-19, 48 h): > 100000 nM
- CC50 (SNB-19; SNB-19, 48 h, read-out: LC50 (the source's name)): > 100000 nM
- GI50 (EKVX): 598 nM
- TGI (EKVX): > 100000 nM
- growth inhibition (GI) (EKVX): Dose-dependent effect
- CC50 (EKVX; [15]): > 100000 nM
- Activity (SK-BR-3 [4]): 22.27%
- growth inhibition (GI) (M14): Dose-dependent effect
- GI50 (M14; M14, 48 h): 75.7 nM
- TGI (M14; M14, 48 h): 669 nM
- CC50 (M14; M14, 48 h, read-out: LC50 (the source's name)): > 100000 nM
- growth inhibition (GI) (IGROV-1): Dose-dependent effect
- GI50 (IGROV-1; IGROV-1, 48 h): 237 nM
- TGI (IGROV-1; IGROV-1, 48 h): > 100000 nM
- CC50 (IGROV-1; IGROV-1, 48 h, read-out: LC50 (the source's name)): > 100000 nM
- Activity (SK-BR-3 [5]): 24.26%
- GI50 (NCI/ADR-RES): 56.2 nM
- TGI (NCI/ADR-RES): 407 nM
- growth inhibition (GI) (NCI/ADR-RES): Dose-dependent effect
- CC50 (NCI/ADR-RES; [15]): > 100000 nM
- Activity (HT-29 [6]): Active
- Activity (SK-BR-3 [7]): 9.07%
- Activity (SK-BR-3 [8]): 16.49%
- Activity (SK-BR-3 [9]): 9.76%
- CL/F [10]: 8 mL/min
- Activity (SK-BR-3 [11]): 63.71%
- Activity (SK-BR-3 [12]): 14.73%
- Activity (HT-29 [13]): Active
- Activity (SK-BR-3 [14]): 17.19%
- growth inhibition (GI) (MOLT-4): Dose-dependent effect
- GI50 (MOLT-4; MOLT-4, 48 h): 163 nM
- TGI (MOLT-4; MOLT-4, 48 h): > 100000 nM
- CC50 (MOLT-4; MOLT-4, 48 h, read-out: LC50 (the source's name)): > 100000 nM
